These results are taken from ChEMBL document CHEMBL1143889, “N-Phenyl and N-phenylalkyl-maleimides acting against Candida spp.: time-to-kill, stability, interaction with maleamic acids” (2008).

Broadly, the MIC is the lowest concentration that inhibits growth of the organism. The low end stands for greater potency, the high end for weaker potency.

Holding throughout (type): functional
For assay [1], the system named is Candida tropicalis. Nature of the assay: Antifungal activity against Candida tropicalis C 137-1997 after 48 hrs by CLSI M27-A2 method. The procedure, abridged: (§1)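 Broth microdilution per CLSI M27-A2 in RPMI-1640, with twofold dilutions giving final 250–0.98 µg/mL. The inoculum was modified to 1–5 × 10⁴ CFU/mL instead of 1–5 × 10³, with ketoconazole and amphotericin B as positive controls. MIC was the lowest concentration giving total growth inhibition, read visually. Strains were grown on Sabouraud-chloramphenicol agar for 24 h at 37 °C.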

For assay [2], the system named is Nakaseomyces glabratus. In words: Antifungal activity against Candida glabrata C 115-2000 after 48 hrs by CLSI M27-A2 method. The procedure, abridged: as §1
Assay [3] relates to Candida albicans. Nature of the assay: Antifungal activity against Candida albicans C 128-2000 after 48 hrs by CLSI M27-A2 method. The procedure, abridged:
as §1

The subject of assay [4] is Torulaspora delbrueckii. Nature of the assay: Antifungal activity against Candida coliculosa C 122-2000 after 48 hrs by CLSI M27-A2 method. The procedure, abridged:
as §1

The test system of assay [5] is Candida albicans. In words: Antifungal activity against Candida albicans C 127-2000 after 48 hrs by CLSI M27-A2 method. The procedure, abridged:
as §1

Assay [6] has as its system Pichia kudriavzevii. Nature of the assay: Antifungal activity against Candida krusei C 117-2000 after 48 hrs by CLSI M27-A2 method. The procedure, abridged: as §1
Assay [7] deals with Clavispora lusitaniae. Nature of the assay: Antifungal activity against Candida lusitaniae C 131-2000 after 48 hrs by CLSI M27-A2 method. The procedure, abridged: as §1
The test system of assay [8] is Candida albicans. Nature of the assay: Antifungal activity against Candida albicans ATCC 10231 after 48 hrs by CLSI M27-A2 method. Conditions: ATCC 10231, 48 h. The procedure, abridged: as §1
Assay [9] concerns Candida albicans. Nature of the assay: Antifungal activity against Candida albicans C 129-2000 after 48 hrs by CLSI M27-A2 method. The procedure, abridged:
as §1

For assay [10], the system named is Candida albicans. Nature of the assay: Antifungal activity against Candida albicans C 125-2000 after 48 hrs by CLSI M27-A2 method. The procedure, abridged:
as §1

The subject of assay [11] is Kluyveromyces marxianus. Nature of the assay: Antifungal activity against Candida kefyr C 123-2000 after 48 hrs by CLSI M27-A2 method. The procedure, abridged: as §1
Assay [12] concerns Candida albicans. Nature of the assay: Antifungal activity against Candida albicans C 130-2000 after 48 hrs by CLSI M27-A2 method. The procedure, abridged:
as §1

Assay [13] relates to Candida parapsilosis. In words: Antifungal activity against Candida parapsilosis C 124-2000 after 48 hrs by CLSI M27-A2 method. The settings on record: Lodderomyces parapsilosis. The procedure, abridged:
as §1

Assay [14] has as its system Candida albicans. In words: Antifungal activity against Candida albicans C 126-2000 after 48 hrs by CLSI M27-A2 method. The procedure, abridged: as §1

Values after ≈ are worked out from the molar mass of the structure shown. Bounds are passed on as bounds.

For `O=C(O)/C=C\C(=O)NCCCc1ccccc1`, the MIC in [1], in assay [2], in [3], in assay [4], in [5] and in assay [6] was more than 250 µg/mL throughout. Further, the MIC in assay [7], in assay [8], in assay [9], in [10], in assay [11] and in assay [12] was more than 250 µg/mL throughout. Further, the MIC in [13] and in [14] was more than 250 µg/mL throughout.

As for `O=C(O)/C=C\C(=O)Nc1ccccc1`, the MIC in assay [1], in [2], in assay [3], in [4], in assay [5] and in [6] was more than 250 µg/mL throughout. Further, the MIC in assay [7], in assay [8], in assay [9], in [10], in assay [11] and in assay [12] was more than 250 µg/mL throughout. The minimum inhibitory concentration (MIC) in assay [13] and in assay [14] was more than 250 µg/mL in each case.

Consider `C[C@@H]1[C@H](O)[C@@H](C)/C=C/C=C/C=C/C=C/C=C/C=C/C=C/[C@H](O[C@@H]2O[C@H](C)[C@@H](O)[C@H](N)[C@@H]2O)C[C@@H]2O[C@](O)(C[C@@H](O)C[C@@H](O)[C@H](O)CC[C@@H](O)C[C@@H](O)CC(=O)O[C@H]1C)C[C@H](O)[C@H]2C(=O)O` [AMPHOTERICIN B], for which the MIC in [1] was determined as 0.12 µg/mL (≈ 0.13 µM); in [2] it was 0.39 µg/mL (≈ 0.422 µM); in [3], 1.56 µg/mL (≈ 1.69 µM); in [4] it was 0.39 µg/mL (≈ 0.422 µM); in assay [5] it was 0.78 µg/mL (≈ 0.844 µM); in assay [6] it was 0.39 µg/mL (≈ 0.422 µM). The MIC in assay [7] was determined as 0.39 µg/mL (≈ 0.422 µM); in [8] it was 1 µg/mL (≈ 1.08 µM); in assay [9] it was 0.78 µg/mL (≈ 0.844 µM); in assay [10], 0.78 µg/mL (≈ 0.844 µM); in assay [11], 0.78 µg/mL (≈ 0.844 µM); in assay [12], 0.39 µg/mL (≈ 0.422 µM). Moreover, the MIC in assay [13] turned out to be 0.78 µg/mL (≈ 0.844 µM); in assay [14], 1.56 µg/mL (≈ 1.69 µM).

Turning to `O=C(O)/C=C\C(=O)NCCCCc1ccccc1`, the MIC in assay [1], in assay [2], in assay [3], in [4], in assay [5] and in assay [6] was more than 250 µg/mL each time. Moreover, the minimum inhibitory concentration (MIC) in assay [7], in assay [8], in assay [9], in assay [10], in assay [11] and in [12] was more than 250 µg/mL throughout. In addition, the MIC in assay [13] and in [14] was more than 250 µg/mL each time.

Take `CC(=O)N1CCN(c2ccc(OCC3COC(Cn4ccnc4)(c4ccc(Cl)cc4Cl)O3)cc2)CC1` (stereo not given) [KETOCONAZOLE]: the MIC was determined as 0.12 µg/mL (≈ 0.226 µM) in assay [1]; 1.56 µg/mL (≈ 2.94 µM) in assay [2]; 6.25 µg/mL (≈ 11.8 µM) in [3]; 0.78 µg/mL (≈ 1.47 µM) in [4]; 6.25 µg/mL (≈ 11.8 µM) in assay [5]; 50 µg/mL (≈ 94.1 µM) in assay [6]. Moreover, the MIC in assay [7] is 25 µg/mL (≈ 47 µM); in assay [8] it was 0.5 µg/mL (≈ 0.941 µM); in [9], 12.5 µg/mL (≈ 23.5 µM); in assay [10], 6.25 µg/mL (≈ 11.8 µM); in assay [11] it was 0.78 µg/mL (≈ 1.47 µM); in assay [12], 6.25 µg/mL (≈ 11.8 µM). Besides, the minimum inhibitory concentration (MIC) in [13] turned out to be 0.78 µg/mL (≈ 1.47 µM); in assay [14], 1.56 µg/mL (≈ 2.94 µM).
